Source: publication PMC4827872 (Chemical research in toxicology, 2015)
Read-outs that look alike come from different tables or passages of the source. Where a SMILES comes first, the peptide text is derived from it. The star is where a group is joined. Cbz = O=C(OCc1ccccc1)*

Tests used:
[1] = molecular target: T1, DIO2 (Homo sapiens, UniProt Q92813); experiment: DIO2 activity in primary human astrocyte cells exposed to test compounds; type: cell-based
T1 sequence (Q92813 1-273): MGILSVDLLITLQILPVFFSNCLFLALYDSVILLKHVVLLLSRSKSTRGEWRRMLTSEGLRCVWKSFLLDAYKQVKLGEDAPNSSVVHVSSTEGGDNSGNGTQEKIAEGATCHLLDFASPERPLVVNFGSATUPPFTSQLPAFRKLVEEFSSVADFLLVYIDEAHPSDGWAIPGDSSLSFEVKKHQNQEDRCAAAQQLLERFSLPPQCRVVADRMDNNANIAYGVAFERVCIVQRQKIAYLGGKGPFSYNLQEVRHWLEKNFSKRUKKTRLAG
Procedure, shortened: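 Primary human astrocytes were grown on gelatin-coated dishes, moved to serum-free A-DMEM (30 nM selenium) 24 h before use, and induced with 10 µM forskolin. Exposure was 6 h (0.1% DMSO), with 100 nM rT3 as positive control. Microsomes (100,000×g, 60 min) were incubated 75 min at 37°C with DTT/EDTA/glycerol buffer. Net T3 was measured by LC/MS/MS (fmol min−1 mg protein−1) and expressed as % vehicle control; n=8 from 2 experiments.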

[2] = tested on: cultured cells; experiment: Cell membrane damage; type: cell-based; conditions: 24 h; for significant effects on membrane damage: any doses less than 7.5 µM; for membrane damage vs control: doses less than 50 µM
Procedure, shortened: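 Cells in 96-well plates, switched to serum-free A-DMEM with 30 nM selenium 24 h beforehand, then exposed 24 h to test compound added from 1,000× DMSO stocks (final DMSO 0.1%). Membrane damage was read as glucose-6-phosphate dehydrogenase activity released into the medium. Values were normalized to well DNA content and to DMSO vehicle controls.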

[3] = molecular target: T1, DIO2; experiment: DIO2 activity in H4 glioma cells exposed to PBDEs/OH-BDEs; type: cell-based; conditions: for decrease in DIO2 activity with MG132 coexposure: plus 10 µM MG132; for Significant DIO2 Effects in H4 Cells (%Ctrl): at the lowest dose that significantly decreased DIO2 activity
[4] = human serum, cited from earlier work
[5] = tested on: cultured cells; experiment: Cell viability; type: cell-based; conditions: for significant effects on viability: any doses less than 7.5 µM, 24 h; for decrease in viability: 5 µM, 24 h exposure
[6] = molecular target: T1, DIO2; experiment: In vitro DIO2 kinetics and inhibition in microsomal preparations of H4 cells; type: biochemical; conditions: for concentrations at which DIO2 activity was inhibited / Vmax of DIO2 with inhibitor added: H4 microsomes; for concentrations at which DIO2 activity was inhibited: 2 nM T4
[7] = tested on: DIO2 mRNA; experiment: DIO2 mRNA expression; type: cell-based, human; conditions: 6 h; for DIO2 mRNA expression level vs control: 3 doses
[8] = Biotransformation assay in cultured cells; type: in vitro ADME, human; conditions: cells exposed for up to 48 h; 1 µM
[9] = substrate: NC(Cc1cc(I)c(Oc2cc(I)c(O)c(I)c2)c(I)c1)C(=O)O; experiment: In vitro DIO2 kinetics and inhibition in microsomal preparations of H4 cells; type: biochemical, human; conditions: other: H4 microsomal fraction; T4 as substrate; no inhibitor; 37.0 °C
[10] = H4 cells, 500 nM, 6 h, relative to MG132 control
[11] = geometric mean or median, ref 5
[12] = geometric mean or median, ref 43
[13] = geometric mean or median, ref 52
[14] = Homo sapiens, read-out: DIO2 mRNA expression ratio relative to the control value of 1.0
[15] = H4 cells, 5,000 nM, 6 h exposure
[16] = H4 glioma cells, doses of approximately 1–5 µM (abstract)
[17] = calculated assuming serum lipid 6.36 mg mL−1, ref 53
[18] = geometric mean or median, ref 53
[19] = calculated assuming serum lipid 6.36 mg mL−1, ref 36
[20] = calculated assuming serum lipid 6.36 mg mL−1, ref 5
[21] = calculated assuming serum lipid 6.36 mg mL−1, ref 43
[22] = calculated assuming serum lipid 6.36 mg mL−1, ref 52

## Brc1ccc(Oc2cc(Br)c(Br)cc2Br)c(Br)c1 [BDE-99]
[1]; 6 h, read-out: decrease in DIO2 activity
  inhibition at 0.5 µM: 51.8 ± 8.6%
[1]; primary astrocyte cells, doses of 500 nM or greater (abstract)
  decrease in DIO2 activity: 50%
[2]
  significant effects on membrane damage: not detected
[3]; 6 h, read-out: decrease in DIO2 activity, H4 cells, 500 nM, 6 h exposure
  inhibition at 0.5 µM: 82.9 ± 6.7%
[3]; 6 h, read-out: decrease in DIO2 activity, H4 cells, 2,500 nM, 6 h exposure
  inhibition at 2.5 µM: 80.8 ± 4.7%
[3]; 12 h, read-out: decrease in DIO2 activity, H4 cells, 500 nM, 12 h exposure
  inhibition at 0.5 µM: 64.6 ± 2.8%
[3]; [10]
  decrease in DIO2 activity with MG132 coexposure: 45.5 ± 3.8%
[3]; H4 cells, doses of 500 nM or greater (abstract)
  decrease in DIO2 activity: up to 80%
[3]
  Significant DIO2 Effects in H4 Cells (%Ctrl): 82.9%
[3]; both cell types (primary astrocytes and H4 glioma), exposure for a few hours
  decrease in DIO2 activity: approximately 50%
[4]; [11]
  Average Serum Concentration: 6.39 ng/g lipid
[4]; [12]
  Average Serum Concentration: 3.0 ng/g lipid
[4]; [13]
  Average Serum Concentration: 26.1 ng/g lipid
[4]; ref 5
  Maximum Serum Concentration: 225 ng/g lipid
[4]; ref 43
  Maximum Serum Concentration: 33 ng/g lipid
[4]; ref 52
  Maximum Serum Concentration: 1,200 ng/g lipid
[5]
  significant effects on viability: not detected
[6]
  Ki: 33.3 µM
  concentrations at which DIO2 activity was inhibited: > 1 µM
[6]; 20 µM BDE-99 added
  Vmax of DIO2 with inhibitor added: 50.6 ± 5.6 fmol min^−1 mg protein^−1
[6]; read-out: maximum inhibition of DIO2
  inhibition at 90 µM: 45%
[7]; [14]
  mrna remaining at 0.5 µM: 63 ± 6%
  mrna remaining at 2.5 µM: 59 ± 10%
[8]
  metabolites formed in cells or cell culture media: Neither OH-BDEs nor debrominated PBDE metabolites were detected

## Oc1c(Br)ccc(Oc2ccc(Br)cc2Br)c1Br [3-OH-BDE-47]
[2]
  membrane damage vs control: not significantly different from control
[3]; H4 cells
  lowest dose that significantly decreased DIO2 activity: ~1,000 nM
[3]; H4 cells, 1,000 nM, 1 h exposure
  decrease in DIO2 activity: 71.1 ± 13.7%
[3]; H4 cells, 1,000 nM, 6 h exposure
  decrease in DIO2 activity: 52.1 ± 8.5%
[3]; H4 cells, 1,000 nM, 12 h exposure
  decrease in DIO2 activity: not significantly different from control
[3]; [15]
  decrease in DIO2 activity: 68.2 ± 13.9%
[3]; [16]
  decrease in DIO2 activity: 45–80%
[3]
  Significant DIO2 Effects in H4 Cells (%Ctrl): 71.1%
[4]; [17]
  Average Serum Concentration: 0.020 nM
[4]; [18]
  Average Serum Concentration: 1.6 ng/g lipid
[5]
  decrease in viability: 31.7 ± 7.8%
[6]
  concentrations at which DIO2 activity was inhibited: > 1 µM
[6]; read-out: Ki for DIO2, calculated from IC50, measured T4 concentration and Km
  Ki: 1.6 µM
[7]; H4 cells
  DIO2 mRNA expression level vs control: not significantly different from control

## Oc1cc(Br)cc(Br)c1Oc1ccc(Br)cc1Br [6-OH-BDE-47]
[2]
  membrane damage vs control: not significantly different from control
[3]; H4 cells
  lowest dose that significantly decreased DIO2 activity: 5,000 nM
[3]; [15]
  decrease in DIO2 activity: 57.1 ± 11.4%
[3]; [16]
  decrease in DIO2 activity: 45–80%
[3]
  Significant DIO2 Effects in H4 Cells (%Ctrl): 57.1%
[4]; [19]
  Average Serum Concentration: 0.0022 nM
  Maximum Serum Concentration: 0.137 nM
[4]; [17]
  Average Serum Concentration: 0.13 nM
[4]; geometric mean or median, ref 36
  Average Serum Concentration: 0.17 ng/g lipid
[4]; [18]
  Average Serum Concentration: 9.9 ng/g lipid
[4]; geometric mean or median, ref 54
  Average Serum Concentration: 0.0131 nM
[4]; ref 36
  Maximum Serum Concentration: 10.8 ng/g lipid
[4]; ref 54
  Maximum Serum Concentration: 0.336 nM
[5]
  decrease in viability: 32.0 ± 8.2%
[7]; H4 cells, 5,000 nM, normalized to RPL13A
  DIO2 mRNA expression ratio relative to the control value of 1.0: 0.59 ± 0.08

## Oc1cc(Oc2cc(Br)c(Br)cc2Br)c(Br)cc1Br [5’-OH-BDE-99]
[2]
  significant effects on membrane damage: not detected
[3]; 6 h, read-out: decrease in DIO2 activity, H4 cells, 1,000 nM, 6 h exposure
  inhibition at 1 µM: 57.4 ± 1.2%
[3]; 6 h, read-out: decrease in DIO2 activity, H4 cells, 5,000 nM, 6 h exposure
  inhibition at 5 µM: 63.6 ± 2%
[3]; 12 h, read-out: decrease in DIO2 activity, H4 cells, 1,000 nM, 12 h exposure
  inhibition at 1 µM: 55.7 ± 5.4%
[3]; H4 cells
  lowest dose that significantly decreased DIO2 activity: ~1,000 nM
[3]; [10]
  decrease in DIO2 activity with MG132 coexposure: 37.0 ± 2.6%
[3]; [16]
  decrease in DIO2 activity: 45–80%
[3]
  Significant DIO2 Effects in H4 Cells (%Ctrl): 57.4%
[4]; [18]
  Average Serum Concentration: 22 ng/g lipid
[5]
  significant effects on viability: not detected
[6]
  IC50: 16.6 ± 1.1 µM
  Ki: 7.11 µM
  concentrations at which DIO2 activity was inhibited: > 1 µM
[6]; 15 µM 5’-OH-BDE-99 added
  Vmax of DIO2 with inhibitor added: 47.2 ± 8.0 fmol min^−1 mg protein^−1
[7]; [14]
  mrna remaining at 5 µM: 64 ± 12%

## Brc1ccc(Oc2ccc(Br)cc2Br)c(Br)c1 [BDE-47]
[2]
  significant effects on membrane damage: not detected
[3]; H4 cells, any of the exposure concentrations, 6 h exposure
  effect on DIO2 activity: did not significantly alter
[3]
  Significant DIO2 Effects in H4 Cells (%Ctrl): None
[4]; [20]
  Average Serum Concentration: 0.305 nM
  Maximum Serum Concentration: 4.58 nM
[4]; [21]
  Average Serum Concentration: 1.01 nM
  Maximum Serum Concentration: 1.94 nM
[4]; [22]
  Average Serum Concentration: 1.02 nM
  Maximum Serum Concentration: 60.7 nM
[4]; [11]
  Average Serum Concentration: 23.3 ng/g lipid
[4]; [12]
  Average Serum Concentration: 77 ng/g lipid
[4]; [13]
  Average Serum Concentration: 77.8 ng/g lipid
[4]; ref 5
  Maximum Serum Concentration: 350 ng/g lipid
[4]; ref 43
  Maximum Serum Concentration: 148 ng/g lipid
[4]; ref 52
  Maximum Serum Concentration: 4,640 ng/g lipid
[5]
  significant effects on viability: not detected
[7]; H4 cells
  DIO2 mRNA expression level vs control: not significantly different from control

## CC(C)C[C@@H](C=O)NC(=O)[C@H](CC(C)C)NC(=O)[C@H](CC(C)C)NC(=O)OCc1ccccc1 [MG132, reference compound] (Cbz-Leu-Leu-Leu-aldehyde)
[3]; H4 cells, 10 µM
  increase in basal DIO2 activity: 73.5 ± 17.9%

## N[C@@H](Cc1ccc(Oc2cc(I)c(O)c(I)c2)c(I)c1)C(=O)O [rT3, 3,3’,5’ Triiodothyronine, reference compound]
[1]; primary human astrocytes, 100 nM, 6 h, positive control
  decrease in DIO2 activity: 49.4 ± 4.1%
[3]; H4 cells, 100 nM, 6 h, no inhibitor coexposure (Figure 8)
  decrease in DIO2 activity: 55.9% ± 3.6
[3]; H4 cells, 100 nM, 6 h
  decrease in DIO2 activity with MG132 coexposure: 25.8 ± 2.3%

B1: DIO2 (Homo sapiens) (protein)
chain: MGILSVDLLITLQILPVFFSNCLFLALYDSVILLKHVVLLLSRSKSTRGEWRRMLTSEGLRCVWKSFLLDAYKQVKLGEDAPNSSVVHVSSTEGGDNSGNGTQEKIAEGATCHLLDFASPERPLVVNFGSATUPPFTSQLPAFRKLVEEFSSVADFLLVYIDEAHPSDGWAIPGDSSLSFEVKKHQNQEDRCAAAQQLLERFSLPPQCRVVADRMDNNANIAYGVAFERVCIVQRQKIAYLGGKGPFSYNLQEVRHWLEKNFSKRUKKTRLAG
[9]
  Km: 3.49 ± 0.94 nM
  Vmax: 47.5 ± 2.9 fmol min^−1 mg protein^−1
